Columns and labels:
[1] = molecular target: Sodium-dependent dopamine transporter (Homo sapiens, UniProt Q01959); assay: Inhibition of [3H]dopamine reuptake at human DAT expressed in CHOK1 cells by scintillation counting; format: cell-based, CHO-K1
[2] = molecular target: Sodium-dependent noradrenaline transporter (Homo sapiens, UniProt P23975); assay: Inhibition of [3H]norepinephrine reuptake at human NET expressed in MDCK cells by scintillation counting; format: cell-based
[3] = Half life in mouse liver microsome; format: ADME; details: liver microsomes
Method in brief: (§1)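 Microsomal stability and CYP inhibition were run by a contract laboratory under its standard protocols. Stability was measured in human and mouse liver microsomes and reported as t1/2 in min. Midazolam was the reference substrate for CYP3A4.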

[4] = Half life in human liver microsome; format: ADME; details: liver microsomes; method in brief: as §1
Cytochrome P450 2C9 = Cytochrome P450 2C9 (Homo sapiens, UniProt P11712); assay: Inhibition of CYP2C9; format: ADME; method in brief: as §1
Cytochrome P450 2D6 = Cytochrome P450 2D6 (Homo sapiens, UniProt P10635); assay: Inhibition of CYP2D6; format: ADME; method in brief: as §1
Cytochrome P450 2C19 = Cytochrome P450 2C19 (Homo sapiens, UniProt P33261); assay: Inhibition of CYP2C19; format: ADME
Cytochrome P450 3A4 = Cytochrome P450 3A4 (Homo sapiens, UniProt P08684); assay: Inhibition of CYP3A4; format: ADME; method in brief: as §1
[5] = molecular target: Voltage-gated inwardly rectifying potassium channel KCNH2 (Homo sapiens, UniProt Q12809); assay: Inhibition of human ERG
[6] = Ratio of drug level in whole brain to plasma of mouse at 30 mg/kg, po after 120 mins; format: ADME, organism-based; design: dose 30 mg/kg, route oral; details: read-out: BPR
Method in brief: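 Male mice were dosed orally once with the HCl salt at 3, 10 and 30 mg/kg, with a 120 min pretreatment before the 5 min tail suspension test. There were 10–12 mice per group. Afterwards, whole brain (ng/g) and plasma (ng/mL) samples were taken from the tested animals to give the brain-to-plasma ratio.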

[7] = Drug level in mouse whole brain at 30 mg/kg, po after 120 mins; format: ADME, organism-based; design: dose 30 mg/kg, route oral; details: in vivo, 2 h
Method in brief: (§2)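 Male mice given the HCl salt orally at 3, 10 or 30 mg/kg. Plasma and whole brain were sampled from the tail suspension test animals after the 120 min pretreatment. Levels reported as ng/mL for plasma and ng/g for brain.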

Mus musculus [8] = assay: Antidepressant activity in mouse assessed as decrease in immobility at 30 mg/kg, po after 120 mins by tail suspension test; format: functional; details: 2 h
Method in brief: (§3)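 Male mice (10–12 per group) dosed orally once, 120 min pretreatment, then suspended by the tail. Immobility recorded automatically for 5 min, scored blind, compared with a vehicle group. One-way ANOVA with post-hoc comparisons, p <0.05 taken as significant.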

[9] = Plasma protein binding in mouse at 3 to 30 mg/kg, po after 120 mins; format: ADME, organism-based; design: dose 3-30 mg/kg, route oral; details: read-out: PPB
[10] = Drug level in mouse whole brain at 10 mg/kg, po after 120 mins; format: ADME, organism-based; design: dose 10 mg/kg, route oral; details: in vivo, 2 h; method in brief: as §2
[11] = Drug level in mouse whole brain at 3 mg/kg, po after 120 mins; format: ADME, organism-based; design: dose 3 mg/kg, route oral; details: in vivo, 2 h; method in brief: as §2
Mus musculus [12] = assay: Antidepressant activity in mouse assessed as decrease in immobility at 10 mg/kg, po after 120 mins by tail suspension test; format: functional; details: 2 h; method in brief: as §3
Brain = assay: fCmax in mouse brain at 3 to 30 mg/kg, po after 120 mins; format: ADME, organism-based; design: dose 3-30 mg/kg, route oral; details: in vivo, 2 h
Method in brief: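 Brain free level estimated from measured brain concentration in the tail suspension test animals, corrected by mouse plasma protein binding.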

[13] = Drug level in mouse plasma at 3 mg/kg, po after 120 mins; format: ADME, organism-based; design: dose 3 mg/kg, route oral; details: read-out: Drug uptake; method in brief: as §2
Mus musculus [14] = assay: Antidepressant activity in po dosed mouse assessed as decrease in immobility after 120 mins by tail suspension test; format: functional, organism-based; method in brief: as §3
[15] = Drug level in mouse plasma at 30 mg/kg, po after 120 mins; format: ADME, organism-based; design: dose 30 mg/kg, route oral; details: read-out: Drug uptake; method in brief: as §2
Mus musculus [16] = assay: Neurotoxicity in mouse assessed as effect on locomotor activity at 3 to 30 mg/kg, po; format: toxicity, organism-based; design: dose 3-30 mg/kg, route oral; details: in vivo
Method in brief: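 Mice pretreated orally with vehicle or compound, returned to the home cage, then placed individually in locomotor cages with infrared photocell beams. Horizontal and vertical activity monitored in 5 min intervals for up to 60 min; the first 5 min were assessed at 10 and 30 mg/kg. One-way ANOVA, p <0.05.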

Mus musculus [17] = assay: Antidepressant activity in mouse assessed as decrease in immobility at 100 mg/kg, po after 120 mins by tail suspension test; format: functional; details: 2 h; method in brief: as §3
[18] = Drug level in mouse plasma at 10 mg/kg, po after 120 mins; format: ADME, organism-based; design: dose 10 mg/kg, route oral; details: read-out: Drug uptake; method in brief: as §2

Sequence of Cytochrome P450 3A4 (P08684 whole entry): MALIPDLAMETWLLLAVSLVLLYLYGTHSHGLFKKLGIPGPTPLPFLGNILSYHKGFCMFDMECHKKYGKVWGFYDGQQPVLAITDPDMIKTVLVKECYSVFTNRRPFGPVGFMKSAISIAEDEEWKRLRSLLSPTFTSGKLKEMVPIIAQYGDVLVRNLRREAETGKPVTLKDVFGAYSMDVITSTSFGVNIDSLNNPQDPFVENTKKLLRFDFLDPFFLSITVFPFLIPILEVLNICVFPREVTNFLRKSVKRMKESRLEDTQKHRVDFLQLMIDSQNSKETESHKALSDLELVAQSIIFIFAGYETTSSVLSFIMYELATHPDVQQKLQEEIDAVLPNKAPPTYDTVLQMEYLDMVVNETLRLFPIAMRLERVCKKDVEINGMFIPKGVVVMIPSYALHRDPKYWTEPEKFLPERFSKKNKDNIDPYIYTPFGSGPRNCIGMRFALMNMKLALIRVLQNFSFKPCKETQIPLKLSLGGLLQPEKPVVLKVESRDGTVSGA
Sequence of Cytochrome P450 2C9 (P11712 whole entry): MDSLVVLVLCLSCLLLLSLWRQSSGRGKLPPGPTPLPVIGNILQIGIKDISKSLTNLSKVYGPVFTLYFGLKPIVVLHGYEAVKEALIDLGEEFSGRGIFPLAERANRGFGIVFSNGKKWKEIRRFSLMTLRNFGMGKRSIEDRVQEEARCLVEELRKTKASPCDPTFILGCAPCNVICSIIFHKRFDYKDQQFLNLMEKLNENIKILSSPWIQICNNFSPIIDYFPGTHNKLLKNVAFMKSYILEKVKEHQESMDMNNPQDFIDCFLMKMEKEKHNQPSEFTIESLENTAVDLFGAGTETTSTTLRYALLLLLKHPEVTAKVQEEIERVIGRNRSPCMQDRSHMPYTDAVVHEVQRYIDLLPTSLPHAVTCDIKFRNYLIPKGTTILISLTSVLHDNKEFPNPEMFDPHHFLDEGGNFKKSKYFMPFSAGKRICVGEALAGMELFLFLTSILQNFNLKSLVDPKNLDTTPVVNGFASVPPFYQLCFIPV
Sequence of Sodium-dependent noradrenaline transporter (P23975 whole entry): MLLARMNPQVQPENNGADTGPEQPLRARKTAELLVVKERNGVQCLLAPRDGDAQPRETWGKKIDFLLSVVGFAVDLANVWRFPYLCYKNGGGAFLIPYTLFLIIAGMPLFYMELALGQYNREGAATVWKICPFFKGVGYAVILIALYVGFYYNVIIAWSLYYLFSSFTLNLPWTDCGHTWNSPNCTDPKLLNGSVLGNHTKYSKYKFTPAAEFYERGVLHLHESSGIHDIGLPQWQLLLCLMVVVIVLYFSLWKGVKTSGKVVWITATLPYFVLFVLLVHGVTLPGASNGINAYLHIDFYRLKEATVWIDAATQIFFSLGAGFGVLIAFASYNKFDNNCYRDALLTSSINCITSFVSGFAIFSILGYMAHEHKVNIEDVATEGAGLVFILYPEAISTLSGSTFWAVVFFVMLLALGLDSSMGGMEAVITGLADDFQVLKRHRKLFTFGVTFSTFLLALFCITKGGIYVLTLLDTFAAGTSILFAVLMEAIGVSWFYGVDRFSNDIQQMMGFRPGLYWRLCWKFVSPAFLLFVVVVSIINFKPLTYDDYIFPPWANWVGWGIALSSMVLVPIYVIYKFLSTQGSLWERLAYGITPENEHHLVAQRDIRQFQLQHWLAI
Sequence of Sodium-dependent dopamine transporter (Q01959 whole entry): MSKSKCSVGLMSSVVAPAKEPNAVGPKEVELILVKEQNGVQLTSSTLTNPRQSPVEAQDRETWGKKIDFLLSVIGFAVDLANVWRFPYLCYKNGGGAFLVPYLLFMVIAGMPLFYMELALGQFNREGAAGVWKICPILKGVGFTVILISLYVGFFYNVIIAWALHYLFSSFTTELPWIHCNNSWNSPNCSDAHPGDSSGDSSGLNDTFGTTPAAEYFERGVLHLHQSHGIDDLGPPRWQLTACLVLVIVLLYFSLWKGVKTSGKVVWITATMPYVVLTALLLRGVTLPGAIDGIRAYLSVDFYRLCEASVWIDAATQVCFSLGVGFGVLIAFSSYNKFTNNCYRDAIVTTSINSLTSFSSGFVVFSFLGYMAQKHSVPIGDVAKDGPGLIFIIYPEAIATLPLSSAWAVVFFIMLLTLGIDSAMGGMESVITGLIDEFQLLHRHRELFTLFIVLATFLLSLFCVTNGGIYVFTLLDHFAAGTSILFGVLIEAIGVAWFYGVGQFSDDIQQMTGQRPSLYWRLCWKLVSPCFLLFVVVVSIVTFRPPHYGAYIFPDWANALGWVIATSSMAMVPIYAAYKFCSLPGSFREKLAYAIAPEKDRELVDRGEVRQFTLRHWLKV
Sequence of Cytochrome P450 2D6 (P10635 whole entry): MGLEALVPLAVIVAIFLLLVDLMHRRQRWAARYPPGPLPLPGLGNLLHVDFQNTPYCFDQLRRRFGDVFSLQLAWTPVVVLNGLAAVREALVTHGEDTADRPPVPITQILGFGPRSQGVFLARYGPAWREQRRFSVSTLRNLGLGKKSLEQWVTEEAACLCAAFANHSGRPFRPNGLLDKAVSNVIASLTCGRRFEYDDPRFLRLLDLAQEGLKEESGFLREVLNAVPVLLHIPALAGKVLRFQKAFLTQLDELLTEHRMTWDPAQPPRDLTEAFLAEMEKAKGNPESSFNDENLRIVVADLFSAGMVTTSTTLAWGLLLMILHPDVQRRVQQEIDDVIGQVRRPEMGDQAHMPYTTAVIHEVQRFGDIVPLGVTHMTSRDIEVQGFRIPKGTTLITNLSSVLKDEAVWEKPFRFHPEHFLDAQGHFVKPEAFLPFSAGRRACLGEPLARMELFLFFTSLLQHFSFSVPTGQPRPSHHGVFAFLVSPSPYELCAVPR
Sequence of Voltage-gated inwardly rectifying potassium channel KCNH2 (Q12809 whole entry): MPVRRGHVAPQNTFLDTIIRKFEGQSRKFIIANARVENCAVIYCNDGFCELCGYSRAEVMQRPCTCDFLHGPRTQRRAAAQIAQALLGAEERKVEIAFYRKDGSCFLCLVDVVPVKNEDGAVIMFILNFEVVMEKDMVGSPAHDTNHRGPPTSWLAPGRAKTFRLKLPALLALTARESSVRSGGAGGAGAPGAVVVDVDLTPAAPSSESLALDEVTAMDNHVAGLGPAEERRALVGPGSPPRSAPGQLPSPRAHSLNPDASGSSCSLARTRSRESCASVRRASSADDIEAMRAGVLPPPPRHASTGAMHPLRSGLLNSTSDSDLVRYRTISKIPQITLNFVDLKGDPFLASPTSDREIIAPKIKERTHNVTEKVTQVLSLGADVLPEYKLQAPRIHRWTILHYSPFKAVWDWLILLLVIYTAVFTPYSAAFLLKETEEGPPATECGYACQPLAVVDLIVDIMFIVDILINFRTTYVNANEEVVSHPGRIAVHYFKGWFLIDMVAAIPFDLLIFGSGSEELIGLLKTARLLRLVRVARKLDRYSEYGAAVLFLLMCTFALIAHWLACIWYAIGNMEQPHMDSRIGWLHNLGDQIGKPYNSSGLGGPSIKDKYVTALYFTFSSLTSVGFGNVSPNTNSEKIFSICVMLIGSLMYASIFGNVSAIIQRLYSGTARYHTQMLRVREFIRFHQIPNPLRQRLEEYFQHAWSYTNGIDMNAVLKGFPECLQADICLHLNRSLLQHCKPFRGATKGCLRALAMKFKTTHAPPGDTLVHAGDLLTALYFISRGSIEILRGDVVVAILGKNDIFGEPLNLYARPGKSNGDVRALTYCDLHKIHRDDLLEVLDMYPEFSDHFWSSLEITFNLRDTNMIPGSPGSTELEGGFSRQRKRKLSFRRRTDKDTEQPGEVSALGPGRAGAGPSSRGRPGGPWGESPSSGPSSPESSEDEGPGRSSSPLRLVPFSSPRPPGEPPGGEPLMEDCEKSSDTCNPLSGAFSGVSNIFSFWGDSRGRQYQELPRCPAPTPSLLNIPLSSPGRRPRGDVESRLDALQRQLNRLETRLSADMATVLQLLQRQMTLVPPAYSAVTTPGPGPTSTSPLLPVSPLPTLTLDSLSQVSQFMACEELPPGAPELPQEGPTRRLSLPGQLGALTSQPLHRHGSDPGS
Sequence of Cytochrome P450 2C19 (P33261 whole entry): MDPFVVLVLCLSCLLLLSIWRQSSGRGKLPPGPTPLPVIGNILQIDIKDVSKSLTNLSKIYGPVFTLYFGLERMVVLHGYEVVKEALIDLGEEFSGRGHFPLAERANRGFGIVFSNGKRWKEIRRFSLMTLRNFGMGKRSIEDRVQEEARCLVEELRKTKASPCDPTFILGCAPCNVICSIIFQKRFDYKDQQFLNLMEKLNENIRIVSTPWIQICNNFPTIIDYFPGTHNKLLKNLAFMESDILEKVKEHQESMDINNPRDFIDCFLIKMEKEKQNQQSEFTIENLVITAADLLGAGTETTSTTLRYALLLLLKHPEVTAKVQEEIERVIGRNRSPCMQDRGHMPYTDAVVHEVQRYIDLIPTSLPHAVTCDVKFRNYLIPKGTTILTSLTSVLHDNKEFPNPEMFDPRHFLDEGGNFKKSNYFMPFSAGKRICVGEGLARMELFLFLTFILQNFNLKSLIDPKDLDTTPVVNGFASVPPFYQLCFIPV

SMILES	IC50 [1]	IC50 [2]	half-life [3]	half-life [4]	IC50 (Cytochrome P450 2C9)	IC50 (Cytochrome P450 2D6)	IC50 (Cytochrome P450 2C19)	IC50 (Cytochrome P450 3A4)	also measured
N[C@@H]1Cc2ccccc2[C@H](c2ccc(Cl)c(Cl)c2)C1	894 nM	855 nM	–	–	–	–	–	–	–
CN[C@@H]1CCc2ccccc2[C@H]1c1ccc(Cl)c(Cl)c1	212 nM	1640 nM	0.333 h	1.58 h	> 10000 nM	57 nM	–	–	–
CN[C@@H]1Cc2ccccc2[C@H](c2ccc(Cl)c(Cl)c2)C1	281 nM	–	> 5 h	> 5 h	> 25000 nM	20 nM	> 25000 nM	> 25000 nM	IC50 [5]: 5270 nM
CNC[C@H]1Cc2ccccc2[C@@H](c2ccc(Cl)c(Cl)c2)C1	484 nM	372 nM	–	–	–	–	–	–	–
CN(C)[C@@H]1Cc2ccccc2[C@H](c2ccc(Cl)c(Cl)c2)C1	273 nM	164 nM	–	–	–	–	–	–	–
CN[C@H]1Cc2ccccc2[C@H](c2ccc(Cl)c(Cl)c2)C1	–	–	> 5 h	> 5 h	> 25000 nM	67 nM	> 25000 nM	> 25000 nM	–
CNC[C@@H]1Cc2ccccc2[C@@H](c2ccc(Cl)c(Cl)c2)C1	103 nM	126 nM	1.55 h	> 5 h	> 25000 nM	917 nM	2170 nM	> 25000 nM	–
CN[C@@H]1Cc2ccccc2[C@@H](c2ccc(Cl)c(Cl)c2)C1	62 nM	–	2 h	> 5 h	> 25000 nM	1160 nM	5260 nM	> 25000 nM	IC50 [5]: 2320 nM
CN[C@H]1CC[C@@H](c2ccc(Cl)c(Cl)c2)c2ccccc21 [SERTRALINE]	–	–	–	> 2 h	> 10000 nM	1400 nM	310 nM	–	–
CN(C)C[C@@H]1Cc2ccccc2[C@H](c2ccc(Cl)c(Cl)c2)C1 (racemic)	332 nM	565 nM	–	–	–	–	–	–	–
CN(C)C[C@H]1Cc2ccccc2[C@H](c2ccc(Cl)c(Cl)c2)C1 (mixture of isomers)	339 nM	309 nM	–	–	–	–	–	–	–
CN(C)[C@H]1Cc2ccccc2[C@@H](c2ccc(Cl)c(Cl)c2)C1	319 nM	98 nM	–	–	–	–	–	–	–
CNC[C@H]1Cc2ccccc2[C@H](c2ccc(Cl)c(Cl)c2)C1	–	–	> 5 h	> 5 h	> 25000 nM	41 nM	7690 nM	20100 nM	IC50 [5]: 1610 nM
CN[C@@H]1CCc2ccccc2[C@@H]1c1ccc(Cl)c(Cl)c1	559 nM	112 nM	0.917 h	0.917 h	7600 nM	33 nM	–	–	–
NCC[C@H]1Cc2ccccc2[C@@H](c2ccc(Cl)c(Cl)c2)C1	50 nM	–	> 5 h	> 5 h	> 25000 nM	13800 nM	1640 nM	> 25000 nM	IC50 [5]: 1510 nM
CNCCCN1c2ccccc2CCc2ccccc21 [DESIPRAMINE]	–	–	–	–	–	–	–	–	Kp at 2 h [6]: 40
CNC[C@@H]1Cc2ccccc2[C@H](c2ccc(Cl)c(Cl)c2)C1	111 nM	210 nM	> 5 h	> 5 h	> 25000 nM	154 nM	6020 nM	> 25000 nM	IC50 [5]: 2000 nM
NCC[C@@H]1Cc2ccccc2[C@H](c2ccc(Cl)c(Cl)c2)C1	32 nM	–	> 5 h	> 5 h	> 25000 nM	265 nM	3760 nM	> 25000 nM	IC50 [5]: 13100 nM
CN[C@H]1CCc2ccccc2[C@H]1c1ccc(Cl)c(Cl)c1	1620 nM	7260 nM	0.1 h	0.917 h	> 10000 nM	495 nM	–	–	–
CN(C)[C@@H]1Cc2ccccc2[C@@H](c2ccc(Cl)c(Cl)c2)C1	176 nM	174 nM	–	–	–	–	–	–	–
CN[C@H]1CCc2ccccc2[C@@H]1c1ccc(Cl)c(Cl)c1	91 nM	766 nM	1.68 h	1.77 h	> 10000 nM	8 nM	–	–	–
N[C@@H]1Cc2ccccc2[C@@H](c2ccc(Cl)c(Cl)c2)C1	408 nM	731 nM	–	–	–	–	–	–	–
CN[C@H]1Cc2ccccc2[C@@H](c2ccc(Cl)c(Cl)c2)C1	–	–	> 5 h	> 5 h	> 25000 nM	2780 nM	10100 nM	17100 nM	Drug uptake [7]: 13571 ng; inhibition in vivo at 30 mg/kg (Mus musculus [8]): 50%; fraction unbound at 2 h [9]: 0.01; Drug uptake [10]: 6021 ng; Drug uptake [11]: 2830 ng; inhibition in vivo at 10 mg/kg (Mus musculus [12]): 21%; fCmax (Brain): 440 nM; concentration at 2 h [13]: 96 ng/mL; inhibition (Mus musculus [14]): Dose-dependent effect; concentration at 2 h [15]: 344 ng/mL; Activity (Mus musculus [16]): Non-toxic; inhibition in vivo at 100 mg/kg (Mus musculus [17]): 30%; IC50 [5]: 1600 nM; concentration at 2 h [18]: 164 ng/mL
N[C@H]1Cc2ccccc2[C@@H](c2ccc(Cl)c(Cl)c2)C1	175 nM	174 nM	–	–	–	–	–	–	–
